Sequences and labels used below:
B1: tRNA (parent)
chain: GUUCCGUUGGCGUAAUGGUAACGCGUCUCCCUCCUAAGGAGAAGACUGCGGGUUCGAGUCCCGUACGGAACG

Yeast fitness data for 38 variants are collected here from the RNAGym collection of RNA variant scans (doi:10.1126/science.aae0568).

Variants at the floor of the assay were thinned out. Bounds are passed on as bounds.

This data set covers variants of B1. Nature of the data set: yeast fitness relative to wild type (ratio to wild type); higher = fitter; tRNA-Arg(CCU), competitive growth, 37 C, YPD. An outline of the steps: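 Genotype frequency changes were the basis for Darwinian fitness relative to wild type. The frequencies came from 100-nucleotide paired-end sequencing of gene amplicons from the start population and each end population of pooled yeast strains with tRNA-Arg(CCU) gene variants at the native locus. Competition ran in YPD at 37°C for 24 hours in six replicates, genotypes needed ≥ 100 starting reads, and estimates < 0.5 were set to 0.5.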
GUUCCGUUGGCGUAAUGGUAACGCGUCUCCCACCUAAGGAGAAGACUGUGGGUUCGAGUCCCGUACGGAACG: the yeast fitness is 0.78. Consider GUUCCGUUGGCGCAAUGGUAACGCGUCUCCCUCCUAAGGAGUAGACUGCGGGUCCGAGUCCCGUACGGAACG, for which the yeast fitness is 0.592. As for GUUCCGUUGGCGUACUGGUAACGCGUCUCCCUCCUACGGACAAGACUGCGGGUUCGAGUCCCGUAAGGAACG, the yeast fitness is 0.589. To GUUCCGUUGGCGUAAUGGUAACGCGUCUCGCUCCUAAGGAGUAGACUGCGGGUUCGACUCCCGUACGGAACG belongs no more than 0.5; to GUUCCGUUGGCGUAAUGGUAACGAGUCUCCCUCCUUAGGAGACGACUGCGGGUUAAAGUCCCGUACGGAACG, no more than 0.5. With GUUCCAUUGGCGUAAUGGUAACGCGUCUCCCUCCUAAGGAGAAGACUGUGGGUUCGCGUCCCGUCCGGACCG, the yeast fitness was no more than 0.5.

Regarding GAUCCGUUGGCGUCAUGGUAACGCGUCUCCCUCCUAAGGAGAAGACUGCAGGUUCGAGUCCCCUACGGAACG, the yeast fitness was no more than 0.5.

With GUUCCGUUGGCGUACUGGUAACGCGUCUCCCUCCUAAGGAGAAGACUGCGGGUUCAAGUCUCGUACGGAACG, the yeast fitness was determined as 0.614. Next, GUUCCGUUGGCGUAUUGGUAACGCGUCUCCCUCCAAAGGAGAGGACUGCGGGUUCGAGUCCCGUACCGAACG: no more than 0.5. Next, GUUCCGCUGGCGUGAUGGUAACGCGUCUUCUUUCUAAGGAGAAGACUGUGGGUUCGAGUCCCGUACGGAACG: no more than 0.5; GUUCCGUUGGGGUAAUGGUAACGCGUCUCCCUCCUAAGGAGAAGACUGCGGGUUCGAGUCCCCUACCGAACG: no more than 0.5; GUCCCGUUGGCGCAAUGGUAACGUGUCUCCCUCCUAAGGAGAAGACUGCGGAUUCGAGUCCCGUACGAAACG: no more than 0.5. For the variant GUUCCGUUGGCGUAACGGUAACGCGUCUCCCUCCUAAGGAGAAGACUGCGGGUUCGGGUCCCGUACGGAACG, the yeast fitness stood at 0.925.

Consider GUUCCGUUGGCGUAAUGGUAACGCGUCUACCUCCUAAGGAGAAGACUCCGGGUUCGAGUCCCGUACGGCACG, for which the yeast fitness was 0.531.

As for GUUCCGUUGGCGUAAUGGUUUCGCGUCUCCCUCCUAAGGAGAAGACUGCGGGUUCGAGUCCCGUUCAGAACG, the yeast fitness is no more than 0.5. GUUCCGUUGGCAUAAUGGUAACGCGUCUCCCUCCUAAGGCGAAGACUGCGGGUUCGAGUCCCGGACGGAACG: the yeast fitness is no more than 0.5. To GUUCCGUUGGCGUAAUGGUGACGCGUCUUCCUCCUAGGGAGAAGACUGCGGGUUCGAGUCCCGUAUGGAACG belongs no more than 0.5. Next, GUUUCGUUGGCGUAAUGGUAACGCGUCUCCCUCGUAAGGAGAAGACUGGGGGUUCGAGUCCCGUACGCAACG: no more than 0.5; GUUCCGUUGGCGUAAUGGUAGCGCGUAUCCCUCCUUAGGGGAAGACUGCGGGUUCGAGUCCCGUACGGAACG: 0.587. In the case of GUUCCGUUGGGGUAAUGGUAACGCGUCUCCCUCCCAAGGAGAAGAUUGCGGGUUCGAGUCUCGUACGGAACG, the yeast fitness is no more than 0.5. With GUUCCGUUGGCGUAAUGGUAACGCGUCUCCCUCGUAAGGAGAAGACUACGGGUUCGAGUCCCGUACGGAUCG, the yeast fitness is 0.584.

For GUUCCGUUCGCGUAAUGGUAACGUGUCUCCCUCCUACGGAGAAGACUGCGGGUUCGAGUCGCGUACGGAACG, the yeast fitness is no more than 0.5.

For GUUCCGUUGGCGUAAUGGUAACGCGACUCCCUCCUAAGGAAAAGACUGCGGGUUCGAGUCCCGUACGGAACG, the yeast fitness was 0.818. As to GUUCCGUUGCUGUAAUGGUAACGCGUCUCCCUCCUAAGGAGAAGACUGAGGGUUCGAGUCCCGUACGGAACG, the yeast fitness is 0.562. As for GUUGCGUUGGCGUAAUGGUAACGGGUACCCCUCCUAAGGAGAAGACUGCGGGUUCGAGUCCCGUUCGGAACG, the yeast fitness was no more than 0.5. To GUUCCGUUGGCGUAAUGGAAACGCGUCUCCCUCCUAAGGAGAAGAUUGCGGGUUCGAGUCCCGUACGGAACG belongs 0.958; to GUUCCGUUGGCGUAAUGGUAAAGCGUCUCCCUCCUAAGGAGAGGACUGCGGGUUCGAGUCCCUAACGGAACG, no more than 0.5; to GUUCAGUUGGCGUAAUGGUAACGCGUCUGCCUCCUAAGGAAAUGACUGCGGGUUCGAGUCCCGUACGGAACG, 0.659.

On to GUUCCGUUGGCGUAAUGGUCAGGCGUCUAGCUCCUAAGGAGAAGACUGCGGGUUCGAGUCCCGUACGGAACG, for which the yeast fitness was determined as 0.616. Next, GUUCCGUUGGCGUAUUGGUAACGCGUCUCCCUCCUAAGGAGAGGACUGCGGGUUCGAGUCCCGUACGGAACG: 0.726; GUUCCGUUGGCGUAAUAGUAAAGCGUCUCCCUCCUAAGGAGAAGCUUGCGGGUUCGAGUCACGUACGGAACG: no more than 0.5; GUUCCGUUGGGGUAAAGGUAAUGCGUCACCAUCCUAAGGAGCAGUCUGCGAGUUCGAGUCCCGAACGGAACG: no more than 0.5. Next, GUGCCGUCGGCGUAUUGGUAACGCGUCUCCCUCCUAAGGAGAAGACUGAGGGUUCGAGUCCCGUACGGAACG: 0.597; GUUCCGUUGGCAUAAUGGUAUCGCGUCUCCCUCCUAAGGAGAAGACUGCGGGUUUGAGUCCGGUACGGAACG: no more than 0.5; GUUCCGUUGGCGUAAAGGUACCGCGUCUUCCUCCUAAGGAGAAGACUGCGGGUUCGAGUCCCGUACGGAACG: no more than 0.5. Next, GUUGCGUUGGCGUAAUGGUAACGCGUCUCUCUCCUAAGGGGAAGACUGCGGGUUCGAGUGCCGUACGGAACG: no more than 0.5; GUUCCAUUGGCGUAAUGGUAACGCGUCUCCCUCUUAAGGAGAAGACUGCGGGUUCGAGUCCCGAACGGAACG: no more than 0.5; GUUCCGUUGGAGUAAAGGUAACGCGUCUCCCUCCUAAGGAGAAGACUGCGGGUUCGAGUCCCGUACGGAACG: 0.58.
